From ChEMBL document CHEMBL1212837, “Benzo[b]thiophene-6-carboxamide 1,1-dioxides: inhibitors of human cancer cell growth at nanomolar concentrations” (2010)
Active and inactive are the calls of the source. The calls are words filed in the database; no cut-off is given here.

Assays:
CCRF-CEM [1] = assay: Cell cycle arrest in human CCRF-CEM cells assessed as accumulation at S phase at 2.5 uM using propidium iodide staining by flow cytometry; type: functional, cell-based; settings: TDE = time-dependent effect
In short: (§1)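 CCRF-CEM cells were seeded at 10⁶ cells/ml in complete medium and exposed to 2.5 µM for 24 h. Cells were pelleted (700 g, 6 min, 4 °C), washed in PBS and fixed in 70% ethanol at 4 °C for 20 min. They were then stained with PI (50 µg/ml) plus RNase at 37 °C for 30 min. DNA content was read by flow cytometry on 10,000 events to give phase percentages. Six independent experiments, duplicate wells, mean SD.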

[2] = Cytotoxicity against human MEL-AC cells after 72 hrs by MTT assay; type: functional
In short: (§2)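 Cells were grown in medium with 10% fetal calf serum, 2 mM L-glutamine, penicillin/streptomycin and 10 mM HEPES (pH 7.4). Compounds were made up as a 0.1 M DMSO stock and serially diluted in medium to five doses between 0.01 and 100. Exposure was 72 h at 37 °C in humidified 5% CO₂. Read-out was MTT colorimetric, giving GI50 as the concentration reducing growth by 50%.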

K562 = assay: Cytotoxicity against human K562 cells after 72 hrs by MTT assay; type: functional; settings: K562, 72 h; in short: as §2
[3] = Cytotoxicity against human HTB-54 cells after 72 hrs by MTT assay; type: functional; settings: HTB-54, 72 h; in short: as §2
HT-29 = assay: Cytotoxicity against human HT-29 cells after 72 hrs by MTT assay; type: functional; settings: HT-29, 72 h; in short: as §2
CCRF-CEM [4] = assay: Cytotoxicity against human CCRF-CEM cells after 72 hrs by MTT assay; type: functional; in short: as §2
HeLa = assay: Cytotoxicity against human HeLa cells after 72 hrs by MTT assay; type: functional; in short: as §2
CCRF-CEM [5] = assay: Cell cycle arrest in human CCRF-CEM cells assessed as accumulation at S phase after 24 hrs using propidium iodide staining by flow cytometry; type: functional, cell-based; in short: as §1
CCRF-CEM [6] = assay: Induction of apoptosis in human CCRF-CEM cells at 2.5 uM after 24 hrs using V-FITC and propidium iodide staining by flow cytometry in presence of N-acetyl-cysteine
CCRF-CEM [7] = assay: Cell cycle arrest in human CCRF-CEM cells assessed as reduction of cell accumulation at G0/G1 phase at 2.5 uM after 24 hrs using propidium iodide staining by flow cytometry; type: functional, cell-based; in short: as §1
CCRF-CEM [8] = assay: Induction of apoptosis in human CCRF-CEM cells at 6 uM after 12 hrs using V-FITC and propidium iodide staining by flow cytometry; type: functional
In short: (§3)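 CCRF-CEM cells were incubated with compound for 12 to 48 h. Cells (5×10⁵) were pelleted, washed in PBS and stained with annexin V-FITC plus propidium iodide for 15 min at 4 °C in the dark. Phosphatidylserine-exposing (apoptotic) cells were counted by flow cytometry. Five independent experiments, duplicate wells, mean SD.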

CCRF-CEM [9] = assay: Induction of increase in ROS level in human CCRF-CEM cells at 2.5 uM after 24 hrs using CM-H2DCFDA fluorescent probe by flow cytometry; type: functional, cell-based
In short: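 CCRF-CEM cells at 1×10⁶ cells/ml were cultured with or without 2.5 µM for 24 h. Cells (2×10⁶) were then loaded with 1 µM CM-H₂DCFDA for 60 min at 37 °C and fluorescence was read by flow cytometry. Results are expressed as fold over untreated cells, with 4-HPR as the positive control. Two independent experiments, triplicate wells, mean SD.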

CCRF-CEM [10] = assay: Cell cycle arrest in human CCRF-CEM cells assessed as accumulation at sub-G1 phase at 2.5 uM after 24 hrs using propidium iodide staining by flow cytometry; type: functional, cell-based; in short: as §1
CCRF-CEM [11] = assay: Induction of apoptosis in human CCRF-CEM cells at 6 uM after 48 hrs using V-FITC and propidium iodide staining by flow cytometry; type: functional; in short: as §3
CCRF-CEM [12] = assay: Cell cycle arrest in human CCRF-CEM cells assessed as accumulation at S phase at 2.5 uM after 24 hrs using propidium iodide staining by flow cytometry; type: functional, cell-based; in short: as §1

| SMILES | Activity (CCRF-CEM [1]) | GI50 [2] [µM] | GI50 (K562) [µM] | GI50 [3] [µM] | GI50 (HT-29) [µM] | GI50 (CCRF-CEM [4]) [µM] | GI50 (HeLa) [µM] | Activity (CCRF-CEM [5]) | Activity (CCRF-CEM [6]) | Activity (CCRF-CEM [7]) | Activity (CCRF-CEM [8]) [%] | Activity (CCRF-CEM [9]) | Activity (CCRF-CEM [10]) | Activity (CCRF-CEM [11]) [%] | Activity (CCRF-CEM [12]) |
| --- | --- | --- | --- | --- | --- | --- | --- | --- | --- | --- | --- | --- | --- | --- | --- |
| COc1ccc(CCNS(=O)(=O)c2ccc3c(c2)S(=O)(=O)C=C3)cc1 | tde | 1.93 | 0.006 | 0.62 | 0.22 | 0.005 | 0.12 | Dose-dependent effect | – | – | – | – | – | – | – |
| O=S1(=O)C=Cc2ccc(S(=O)(=O)NCc3ccccc3)cc21 | tde | 0.4 | 0.72 | 0.7 | 0.84 | 0.33 | 0.01 | Dose-dependent effect | – | – | – | – | – | – | – |
| NS(=O)(=O)c1ccc2c(c1)S(=O)(=O)C=C2 | tde | 7.14 | 29.4 | 5.89 | 8.55 | 2.86 | 2.21 | Dose-dependent effect | – | – | – | – | – | – | – |
| COc1ccc(NC(=O)c2ccc3c(c2)S(=O)(=O)C=C3)cc1 | tde | 0.76 | 0.047 | 0.002 | 0.35 | 0.004 | 0.003 | Dose-dependent effect | Active | Active | 30.4 | Active | Active | 83 | Active |
| CCCCNC(=O)c1ccc2c(c1)S(=O)(=O)C=C2 | tde | 1.42 | 2.73 | 0.09 | 2.32 | 0.28 | 0.08 | Dose-dependent effect | – | – | – | – | – | – | – |
| O=S1(=O)C=Cc2ccc(O)cc21 | tde | 24 | 51.1 | 7.53 | 2.04 | 19.2 | – | Dose-dependent effect | – | – | – | – | – | – | – |
| NC(=O)c1ccc2c(c1)S(=O)(=O)C=C2 | tde | 3.52 | 7.85 | 0.22 | 5.19 | 3.55 | 0.65 | Dose-dependent effect | – | – | – | – | – | – | – |
| CN(Cc1ccccc1)S(=O)(=O)c1ccc2c(c1)S(=O)(=O)C=C2 | tde | 2.3 | 38.1 | 0.4 | 35 | 0.63 | 0.01 | Dose-dependent effect | – | – | – | – | – | – | – |
| COc1ccc(CCNC(=O)c2ccc3c(c2)S(=O)(=O)C=C3)cc1 | tde | 1.32 | 2.66 | 0.64 | 2.08 | 0.73 | 0.04 | Dose-dependent effect | – | – | – | – | – | – | – |
